From ChEMBL document CHEMBL4610103, “Oleanane Triterpenoids from the Leaves of Gymnema inodorum and Their Insulin Mimetic Activities” (J Nat Prod, 2020)
Active and inactive are the calls of the source.

Experiments:
Type in all cases: functional, cell-based
3T3-L1 [1] = assay: Induction of glucose uptake in mouse 3T3L1 cells assessed as increase in 2-NBDG uptake at 20 uM after 1 hr by fluorescence method
Procedure, shortened: (§1)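 Differentiated 3T3-L1 adipocytes switched to glucose-free medium containing 100 nM insulin, test compounds (20 μM single dose, or 5, 10 and 20 μM) and 50 μM 2-NBDG. Cells washed twice with PBS and lysed in 1% Triton X-100/0.1 M K3PO4 in PBS. Fluorescence read at ex 450/em 535 nm. Means ± SD of three independent experiments, each in triplicate. DMSO vehicle control; insulin positive control.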

3T3-L1 [2] = assay: Induction of glucose uptake in mouse 3T3L1 cells assessed as increase in 2-NBDG uptake after 1 hr by fluorescence method; procedure, shortened: as §1
3T3-L1 [3] = assay: Induction of glucose uptake in mouse 3T3L1 cells assessed as increase in 2-NBDG uptake at 20 uM after 1 hr by fluorescence microscopy
Procedure, shortened: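 Differentiated 3T3-L1 adipocytes treated with 20 μM compound in the presence of 2-NBDG. Green fluorescence inside cells was imaged by fluorescence microscopy to follow 2-NBDG transport. Signals expressed as means ± SD (n = 3). DMSO negative control; insulin positive control.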

Measured: Activity

CNc1ccccc1C(=O)O[C@H]1CC(C)(C)C[C@H]2C3=CC[C@@H]4[C@@]5(C)CC[C@H](O[C@@H]6O[C@H](C(=O)O)[C@@H](O)[C@H](O)[C@H]6O)[C@@](C)(CO)[C@@H]5CC[C@@]4(C)[C@]3(C)C[C@H](O)[C@@]12CO
active: 3T3-L1 [1] | 3T3-L1 [2] Dose-dependent effect | 3T3-L1 [3]

CC1(C)C[C@H](OC(=O)c2ccccc2)[C@]2(CO)[C@@H](O)C[C@]3(C)C(=CC[C@@H]4[C@@]5(C)CC[C@H](O[C@@H]6O[C@H](C(=O)O)[C@@H](O)[C@H](O)[C@H]6O)[C@@](C)(CO)[C@@H]5CC[C@]43C)[C@@H]2C1
active: 3T3-L1 [1] | 3T3-L1 [2] Dose-dependent effect | 3T3-L1 [3]

CC1(C)CC[C@]2(C)[C@@H](O)C[C@]3(C)C(=CC[C@@H]4[C@@]5(C)CC[C@H](O[C@@H]6O[C@H](C(=O)O)[C@@H](O)[C@H](O)[C@H]6O[C@@H]6O[C@H](CO)[C@@H](O)[C@H](O)[C@H]6O)C(C)(C)[C@@H]5CC[C@]43C)[C@@H]2C1
active: 3T3-L1 [1] | 3T3-L1 [2] Dose-dependent effect | 3T3-L1 [3]
